An excerpt weighted towards active compounds, which were near 1.8% of everything screened.
CHRM4 agonist – CHRM4 agonism in calcium assay | actives 0.14% (n = 360,000) | CHO-K1 hM4/Gqi5, Fluo-8 calcium fluorescence; vehicle 0%, full acetylcholine response 100% | P08173 | activation, % at 3 µM;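 active = activation above the run mean over all test wells plus 3 SD, cut at about 32% in these data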;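 note: peak over basal fluorescence ratio per well then scaled between controls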
M4 antag – CHRM4 antagonism in calcium assay; inhibition, % at 3 µM; AID 624125; CHO-hM4 cells, ACh EC80, Fluo-8 calcium fluorescence; P08173; actives 0.73% (n = 360,000);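 active = inhibition above its plate's cutoff, the mean inhibition of sample wells plus 3 SD, cut at about 27% in these data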
M5 antag – CHRM5 antagonism in calcium assay; actives 0.59% (n = 360,000); CHO-hM5 cells, Fluo-8 calcium fluorescence, ACh EC80; P08912; AID 624040; inhibition, % at 3 µM;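 active = inhibition above a per-plate cutoff, the mean of that plate's test compounds plus 3 SD, cut at about 27% in these data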
Target sequence (P08912 whole entry, looked up): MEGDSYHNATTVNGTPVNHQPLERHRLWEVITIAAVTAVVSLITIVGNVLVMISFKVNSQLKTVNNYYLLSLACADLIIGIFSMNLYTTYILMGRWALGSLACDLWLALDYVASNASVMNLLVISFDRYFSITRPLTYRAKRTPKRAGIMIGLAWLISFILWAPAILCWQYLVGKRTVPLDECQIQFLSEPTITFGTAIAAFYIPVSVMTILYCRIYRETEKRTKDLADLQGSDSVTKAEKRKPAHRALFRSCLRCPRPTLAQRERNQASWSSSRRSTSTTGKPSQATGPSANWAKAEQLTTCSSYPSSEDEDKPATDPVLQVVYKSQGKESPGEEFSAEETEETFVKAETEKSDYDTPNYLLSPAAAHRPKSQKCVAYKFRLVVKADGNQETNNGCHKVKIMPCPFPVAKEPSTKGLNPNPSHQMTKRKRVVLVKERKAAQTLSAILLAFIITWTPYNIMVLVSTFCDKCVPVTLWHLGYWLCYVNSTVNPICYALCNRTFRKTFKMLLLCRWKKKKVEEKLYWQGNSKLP
CHRM4 PAM – CHRM4 positive allosteric modulation | P08173 | CHO-K1 hM4/Gqi5, Fluo-8 calcium fluorescence, ACh EC20; 0% = ACh EC20, 100% = maximal ACh | activation, % at 3 µM | actives 0.4% (n = 360,000);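 active = activation above its plate's cutoff, the mean activation of sample wells plus 3 SD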
M5 PAM – CHRM5 positive allosteric modulation; P08912; CHO-K1 hM5, Fluo-8 calcium, ACh EC20 PAM; 0% = ACh EC20, 100% = ACh EC100; activation, % at 3 µM; actives 0.3% (n = 360,000);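 active = activation above the run cutoff, the mean activation of all test compounds plus 3 SD, cut at about 18% in these data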
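system = human M5 receptor in CHO-K1 cells | reagent = EC20 acetylcholine as agonist stimulus | compound dosing = single-point, 3 µM nominal | incubation = Fluo-8 loading 80 min at 37 °C plus 30 min room temperature | detection = Fluo-8 calcium dye fluorescence, kinetic read | benchmarks = low control EC20 acetylcholine (0%), high control EC100 acetylcholine (100%)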
M5 ag – agonists of human muscarinic M5 receptor (CHRM5). P08912. CHO-K1 hM5 cells, Fluo-8 calcium fluorescence; 0% DMSO wells, 100% maximal acetylcholine response. activation, % at 3 µM. actives 0.19% (n = 360,000). AID 624037;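 active = activation above the run's mean over test compounds plus 3 SD, cut at about 23% in these data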;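 note: signal is peak over basal fluorescence ratio across the kinetic read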
A number is an active result; i = inactive.

SMILES	CHRM4 agonist	M4 antag	M5 antag	CHRM4 PAM	M5 PAM	M5 ag
Cc1cccc(Cl)c1NC(=O)NCCCN1CCCCC1C (configuration not stated)	i	i	i	i	i	i
CCC(Oc1nc2ccccc2nc1-c1ccccc1NC(C)=O)C(=O)c1ccccc1 (configuration not stated)	i	i	i	33	i	i
CCc1ccc(C2CC3C(CN2S(=O)(=O)c2ccc(C)cc2)[C@@H](O)C[C@@H](c2ccc(CC)cc2)N3S(=O)(=O)c2ccc(C)cc2)cc1 (some centres not stated)	i	i	i	i	i	i
N#CC1=C(N)OC2=C(C(=O)CC(c3ccccc3)C2)C1c1ccc2c(c1)OCO2 (configuration not stated)	i	38.0	i	i	i	i
CCc1nnc(NC(=O)c2ccncc2)s1	i	i	i	18	20	i
COC(=O)[C@@]12C[C@@H](CC(=O)N3CCN(C(=O)c4ccco4)CC3)C(=O)N(CCc3ccc(OC)c(OC)c3)C1=CCC(C)(C)C2	i	i	i	i	i	i
O=[N+]([O-])c1ccc(N2CCN(C(=S)Nc3ccc(F)cc3)CC2)cc1	i	i	i	i	i	i
Cc1cc(C)cc(Cn2cc(CN3CC(N4CCN(Cc5ccccc5F)CC4)CS3(=O)=O)nn2)c1 (configuration not stated)	i	i	i	i	i	i
COc1ccc(CCNC(=O)CS(=O)(=O)c2cn(CC(=O)N(C(C)C)C(C)C)c3ccccc23)cc1OC	i	i	i	i	i	i
O=C(Nc1ccc(F)cc1)C1CCCN(S(=O)(=O)c2cccc3nonc23)C1 (configuration not stated)	i	i	i	i	i	i
CCN(Cc1ccncc1)C(=S)Nc1ccccc1	i	i	i	i	i	i
O=C(COC(=O)C1CCCC1)NCc1ccc(Cl)cc1	i	i	i	i	i	i
COC(=O)CC1N(S(=O)(=O)c2ccc(C)cc2)c2ccccc2C1(C(=O)OC)C(=O)OC (configuration not stated)	i	i	i	i	i	i
CCNC(=O)C[C@@H]1CC[C@@H]2NC[C@@H](O)COC[C@H]2O1	i	i	i	i	i	i
CCCCn1nnnc1C(c1cc2ccccc2o1)N1CCN(CC(=O)NC(C)C)CC1 (configuration not stated)	i	i	i	i	i	i
COc1cc(-c2coc3c(C(=O)NCc4ccc(OC)c(OC)c4)cccc23)ccc1O	i	i	i	i	i	i
CN1CCN(NC(=O)Nc2cc(Cl)cc(Cl)c2)CC1	i	i	44	i	i	i
COc1cccc(CNC(=O)CCN2C(=O)[C@@H]3Cc4ccccc4CN3C2=O)c1	i	i	i	20	i	i
CCOC(=O)C1(C)CCCN(C(=O)c2ccc(OC)cc2)C1 (configuration not stated)	i	i	i	i	i	i
COc1ccc(S(=O)(=O)N(C)C[C@H]2OCc3cnnn3CCCC(=O)N([C@@H](C)CO)C[C@H]2C)cc1	i	i	i	i	i	i
O=C(NC(=S)N1CCCCC1CO)c1cccs1 (configuration not stated)	i	i	i	i	24.3	i
Cc1cccc(C)c1NC(=O)c1nc(S(=O)(=O)Cc2ccccc2)ncc1Cl	i	i	i	i	i	i
CC(=O)c1csc(CS(=O)(=O)c2ccccn2)n1	i	i	i	i	20.0	i
c1ccc(-n2cnc3ccccc32)nc1	i	i	i	i	i	i
CCOC(=O)C1CCCN(Cc2nc3ccc([N+](=O)[O-])cc3c(=O)n2-c2ccc(OC)cc2OC)C1 (configuration not stated)	i	i	i	i	i	29
SMILES	CHRM4 agonist	M4 antag	M5 antag	CHRM4 PAM	M5 PAM	M5 ag
Cc1cnc(NC(=O)NCC2CCCC(CNC(=O)Nc3ncc(C)s3)C2)s1 (configuration not stated)	i	i	i	48	27	i
COCC#Cc1ccc2c(c1)O[C@@H](CN(C)S(=O)(=O)c1cccc(F)c1)[C@@H](C)CN([C@H](C)CO)S2(=O)=O	i	i	i	i	i	i
CC(=O)Nc1ccc(C=NN=C2c3ccccc3-c3ccccc32)cc1	i	i	i	17.5	i	i
COc1ccc(-c2csc(N(CCCN(C)C)C(=O)c3ccccc3F)n2)cc1	i	i	i	i	i	i
CCC1(c2ccc(F)cc2)NC(=O)N(CC(=O)N2c3ccccc3NC(=O)CC2C)C1=O (configuration not stated)	i	i	i	i	i	i
CCCCn1c(=NC(=O)c2ccco2)c(C(=O)OCC)cc2c(=O)n3ccccc3nc21	i	i	i	i	i	i
COc1cccc(/C=C2\CCCCC2=O)c1	i	i	i	i	31	i
O=C(c1ccc(=O)oc1)N1CCN(C(c2ccccc2)c2ccccc2)CC1	i	43	36	i	i	i
CC(=O)n1cc([C@H]2C=C(C(N)=O)O[C@@H](OCc3ccc(CO)cc3)C2)c2ccccc21	34	i	i	i	i	29
C#CCOCCOCCOCCNc1nc(N2CCN(C(=O)CCCCCCCCCCNC(=O)[C@@H](CCSC)n3cc(CCO)nn3)CC2)nc(N2CCN(C(=O)CCCCCCCCCCNC(=O)[C@@H]([C@H](C)O)n3cc(C)nn3)CC2)n1	i	i	27	i	i	i
CN(CC/C=C1/c2ccccc2CSc2ccccc21)CCCO	i	64.8	44.4	i	i	i
Oc1ccc(-c2cc(-c3ccc(O)cc3)nc(-c3ccccc3)n2)cc1	i	i	i	34	i	i
N=C(N)c1ccc(O)cc1	i	i	i	28	i	i
O=C(c1ccccc1)c1ccc2ccccc2c1	i	i	i	i	i	i
c1ccc(C(Cc2nc(-c3ccncc3)no2)c2ccccc2)cc1	i	i	31	i	i	i
CCc1ccc(NC(=O)CS(=O)CC(=O)Nc2ccc(F)cc2F)cc1 (configuration not stated)	i	i	i	31	i	i
COc1cc2nc(N3CCN(C(=O)c4ccco4)CC3)nc(N)c2cc1OC	i	i	i	i	i	i
COc1cccc(NC(=O)Nc2nnc([C@H]3C[C@H](O)[C@@H](CO)O3)s2)c1	i	i	i	i	i	i
CC1C(=O)OC2C1CCC1(C)C3(C)C(=O)C=CC213 (configuration not stated)	i	i	i	i	i	i
CN(C)S(=O)(=O)N1C(=O)c2ccccc2C1=O	i	i	i	i	i	i
O=C(NNC1CC(=O)N(c2ccc(Br)cc2)C1=O)c1cccs1 (configuration not stated)	i	30	i	i	i	i
COC(=O)c1ccc(S(=O)(=O)N2CCCN(Cc3ccccc3)CC2)n1C	i	i	i	i	i	i
OC[C@H]1O[C@@H](c2nc3ccc(-c4nc(-c5ccc(Br)cc5)no4)cc3[nH]2)C[C@@H]1O	i	i	i	i	i	i

Assay outcomes (PubChem)
